In ChEMBL document CHEMBL1687878, “Synthesis and biological evaluation of substituted (thieno[2,3-d]pyrimidin-4-ylthio)carboxylic acids as inhibitors of human protein kinase CK2” (Eur J Med Chem, 2011):

How the values were obtained:
Casein kinase II = Casein kinase II (Homo sapiens, UniProt P19784+P67870+P68400); test: Inhibition of recombinant human CK2 activity assessed as [gamma-32P]ATP incorporation into substrate peptide after 20 mins in presence of 50 uM ATP; assay type: protein-complex assay
Sequence of Casein kinase II (P67870 whole entry): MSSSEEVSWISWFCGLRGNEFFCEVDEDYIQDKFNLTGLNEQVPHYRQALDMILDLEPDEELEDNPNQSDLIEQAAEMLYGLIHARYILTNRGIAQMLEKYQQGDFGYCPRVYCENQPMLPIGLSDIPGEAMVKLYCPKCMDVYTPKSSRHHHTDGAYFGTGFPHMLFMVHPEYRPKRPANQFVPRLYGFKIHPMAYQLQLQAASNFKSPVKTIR
Sequence of Casein kinase II (P68400 whole entry): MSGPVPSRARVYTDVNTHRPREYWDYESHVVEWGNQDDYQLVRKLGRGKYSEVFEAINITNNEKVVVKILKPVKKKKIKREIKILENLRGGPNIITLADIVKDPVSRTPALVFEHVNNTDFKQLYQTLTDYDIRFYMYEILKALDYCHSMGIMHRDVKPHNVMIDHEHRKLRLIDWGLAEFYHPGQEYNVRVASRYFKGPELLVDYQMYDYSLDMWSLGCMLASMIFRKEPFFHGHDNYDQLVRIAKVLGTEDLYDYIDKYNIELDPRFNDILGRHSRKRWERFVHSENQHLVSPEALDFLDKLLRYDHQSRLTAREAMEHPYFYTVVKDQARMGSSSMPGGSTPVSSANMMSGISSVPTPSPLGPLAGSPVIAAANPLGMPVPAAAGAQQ
Sequence of Casein kinase II (P19784 whole entry): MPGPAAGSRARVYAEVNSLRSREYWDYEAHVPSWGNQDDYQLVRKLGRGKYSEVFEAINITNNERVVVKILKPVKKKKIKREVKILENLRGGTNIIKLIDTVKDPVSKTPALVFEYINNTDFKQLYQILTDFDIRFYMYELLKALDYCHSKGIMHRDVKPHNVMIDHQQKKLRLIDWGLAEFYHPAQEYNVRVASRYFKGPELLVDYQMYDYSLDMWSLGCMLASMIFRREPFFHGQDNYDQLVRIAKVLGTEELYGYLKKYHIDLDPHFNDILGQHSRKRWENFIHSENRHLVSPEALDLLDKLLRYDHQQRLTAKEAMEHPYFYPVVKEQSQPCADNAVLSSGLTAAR
Outline: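 Radiometric assay with 10 units of recombinant human CK2 in 20 mM Tris-HCl pH 7.5, 50 mM KCl, 10 mM MgCl2. It used 50 µM ATP plus γ-32P ATP (specific activity 100 µCi/µM) and serially diluted inhibitor, run 20 min at 30 °C. The reaction was stopped with 10% phosphoric acid, spotted on phosphocellulose paper, washed with 1% phosphoric acid and Cherenkov-counted. Percent inhibition was taken relative to the DMSO no-inhibitor control, and IC50 was derived from the dilution series.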

[1] = biological target: T1, Mitogen-activated protein kinase kinase kinase 5 (Homo sapiens) (UniProt Q99683); test: Inhibition of recombinant human Ask1 kinase assessed as residual activity at 10 uM in presence of 100 uM ATP
T1 sequence (whole entry): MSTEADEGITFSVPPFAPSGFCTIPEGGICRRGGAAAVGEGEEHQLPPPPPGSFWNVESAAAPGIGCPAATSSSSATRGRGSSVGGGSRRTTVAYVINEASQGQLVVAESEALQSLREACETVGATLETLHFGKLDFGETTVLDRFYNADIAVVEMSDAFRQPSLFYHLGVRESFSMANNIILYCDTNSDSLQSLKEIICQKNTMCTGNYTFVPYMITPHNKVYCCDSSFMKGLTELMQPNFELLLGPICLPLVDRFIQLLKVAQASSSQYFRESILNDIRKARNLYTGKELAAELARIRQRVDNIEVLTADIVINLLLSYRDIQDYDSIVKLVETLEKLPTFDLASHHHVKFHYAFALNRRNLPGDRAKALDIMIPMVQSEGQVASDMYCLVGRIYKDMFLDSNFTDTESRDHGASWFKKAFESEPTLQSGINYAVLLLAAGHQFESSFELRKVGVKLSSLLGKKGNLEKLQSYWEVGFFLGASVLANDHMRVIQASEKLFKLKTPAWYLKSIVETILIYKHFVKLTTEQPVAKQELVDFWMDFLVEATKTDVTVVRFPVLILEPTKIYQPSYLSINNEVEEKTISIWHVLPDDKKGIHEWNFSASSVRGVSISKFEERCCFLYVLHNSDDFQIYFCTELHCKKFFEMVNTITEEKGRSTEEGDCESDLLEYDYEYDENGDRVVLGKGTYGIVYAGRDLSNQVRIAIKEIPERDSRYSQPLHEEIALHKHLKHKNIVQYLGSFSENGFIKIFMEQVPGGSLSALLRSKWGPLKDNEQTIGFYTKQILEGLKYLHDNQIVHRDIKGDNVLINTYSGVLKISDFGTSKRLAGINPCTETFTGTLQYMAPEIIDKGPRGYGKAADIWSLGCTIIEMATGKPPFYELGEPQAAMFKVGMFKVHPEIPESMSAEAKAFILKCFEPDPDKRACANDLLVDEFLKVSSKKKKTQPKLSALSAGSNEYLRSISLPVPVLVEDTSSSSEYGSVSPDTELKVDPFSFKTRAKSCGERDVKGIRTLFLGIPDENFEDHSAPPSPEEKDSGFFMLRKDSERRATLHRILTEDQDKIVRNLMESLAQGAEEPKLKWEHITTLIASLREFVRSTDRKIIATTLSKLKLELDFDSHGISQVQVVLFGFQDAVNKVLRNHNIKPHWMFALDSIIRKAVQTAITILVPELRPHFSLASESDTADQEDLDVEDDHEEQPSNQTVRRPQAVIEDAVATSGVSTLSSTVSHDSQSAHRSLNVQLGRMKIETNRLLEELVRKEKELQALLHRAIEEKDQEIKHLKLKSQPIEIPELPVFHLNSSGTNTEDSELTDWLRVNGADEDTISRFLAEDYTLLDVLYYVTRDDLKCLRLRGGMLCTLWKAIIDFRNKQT
Outline: (§1)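 Inhibitor was tested at 10 µM with a final ATP of 100 µM. Residual activity is expressed as a percentage of the control without inhibitor.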

[2] = biological target: Casein kinase II (Homo sapiens) (UniProt P67870+P68400+P19784); test: Inhibition of recombinant human CK2 kinase assessed as residual activity at 10 uM in presence of 100 uM ATP; assay type: protein-complex assay
Outline: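 CK2 residual activity was measured with 10 µM inhibitor and a final ATP of 100 µM. It is expressed as a percentage of the no-inhibitor control.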

[3] = biological target: Hepatocyte growth factor receptor (Homo sapiens) (UniProt P08581); test: Inhibition of recombinant human Met kinase assessed as residual activity at 10 uM in presence of 100 uM ATP; outline: as §1
[4] = biological target: T2, Aurora kinase A (Homo sapiens) (UniProt O14965); test: Inhibition of recombinant human Aurora A kinase assessed as residual activity at 10 uM in presence of 100 uM ATP; outline: as §1
T2 sequence (whole entry): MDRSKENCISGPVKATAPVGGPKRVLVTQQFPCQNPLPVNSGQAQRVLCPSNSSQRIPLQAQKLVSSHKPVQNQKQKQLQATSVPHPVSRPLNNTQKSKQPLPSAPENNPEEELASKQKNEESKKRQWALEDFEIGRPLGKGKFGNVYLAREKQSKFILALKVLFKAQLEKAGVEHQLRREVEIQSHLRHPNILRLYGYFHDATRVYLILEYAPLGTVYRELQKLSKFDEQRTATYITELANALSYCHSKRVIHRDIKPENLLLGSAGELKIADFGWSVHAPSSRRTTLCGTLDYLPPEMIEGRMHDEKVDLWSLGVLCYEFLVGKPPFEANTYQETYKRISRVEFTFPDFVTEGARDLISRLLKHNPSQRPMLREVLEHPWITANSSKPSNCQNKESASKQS

[5] = biological target: Angiopoietin-1 receptor (Homo sapiens) (UniProt Q02763); test: Inhibition of recombinant human Tie2 kinase assessed as residual activity at 10 uM in presence of 100 uM ATP; outline: as §1
Sequence of Angiopoietin-1 receptor (Homo sapiens) (Q02763 whole entry): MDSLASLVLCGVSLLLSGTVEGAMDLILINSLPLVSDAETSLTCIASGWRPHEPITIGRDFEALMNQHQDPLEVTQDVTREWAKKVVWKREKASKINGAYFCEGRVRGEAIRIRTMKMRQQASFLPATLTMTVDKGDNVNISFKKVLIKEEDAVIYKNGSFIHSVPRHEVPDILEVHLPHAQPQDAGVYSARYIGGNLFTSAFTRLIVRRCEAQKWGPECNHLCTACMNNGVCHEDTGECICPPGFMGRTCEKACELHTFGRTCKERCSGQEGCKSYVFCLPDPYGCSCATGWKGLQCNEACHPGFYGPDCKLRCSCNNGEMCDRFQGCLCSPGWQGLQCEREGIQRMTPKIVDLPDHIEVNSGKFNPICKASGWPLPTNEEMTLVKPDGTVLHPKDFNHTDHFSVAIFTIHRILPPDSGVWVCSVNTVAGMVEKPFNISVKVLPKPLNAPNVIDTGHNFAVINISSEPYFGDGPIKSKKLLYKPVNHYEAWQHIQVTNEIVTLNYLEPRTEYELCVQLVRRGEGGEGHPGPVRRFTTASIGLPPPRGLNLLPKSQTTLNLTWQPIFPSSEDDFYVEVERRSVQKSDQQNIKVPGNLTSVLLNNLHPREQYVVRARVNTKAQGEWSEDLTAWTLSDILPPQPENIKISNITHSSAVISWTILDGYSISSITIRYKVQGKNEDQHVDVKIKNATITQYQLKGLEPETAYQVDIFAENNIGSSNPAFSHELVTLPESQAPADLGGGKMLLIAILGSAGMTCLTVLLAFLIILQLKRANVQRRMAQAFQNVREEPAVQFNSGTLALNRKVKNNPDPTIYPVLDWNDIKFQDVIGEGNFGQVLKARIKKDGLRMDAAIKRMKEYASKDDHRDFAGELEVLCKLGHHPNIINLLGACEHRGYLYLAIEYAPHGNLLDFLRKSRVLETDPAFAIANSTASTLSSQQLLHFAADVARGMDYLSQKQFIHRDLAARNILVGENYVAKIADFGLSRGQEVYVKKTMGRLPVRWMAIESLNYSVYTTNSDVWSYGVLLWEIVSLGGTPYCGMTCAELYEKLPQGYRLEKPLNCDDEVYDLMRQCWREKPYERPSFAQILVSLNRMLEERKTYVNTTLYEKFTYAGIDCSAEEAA

[6] = biological target: Rho-associated protein kinase 1 (Homo sapiens) (UniProt Q13464); test: Inhibition of recombinant human Rock1 kinase assessed as residual activity at 10 uM in presence of 100 uM ATP; outline: as §1
Sequence of Rho-associated protein kinase 1 (Homo sapiens) (Q13464 2-1354 limits assumed): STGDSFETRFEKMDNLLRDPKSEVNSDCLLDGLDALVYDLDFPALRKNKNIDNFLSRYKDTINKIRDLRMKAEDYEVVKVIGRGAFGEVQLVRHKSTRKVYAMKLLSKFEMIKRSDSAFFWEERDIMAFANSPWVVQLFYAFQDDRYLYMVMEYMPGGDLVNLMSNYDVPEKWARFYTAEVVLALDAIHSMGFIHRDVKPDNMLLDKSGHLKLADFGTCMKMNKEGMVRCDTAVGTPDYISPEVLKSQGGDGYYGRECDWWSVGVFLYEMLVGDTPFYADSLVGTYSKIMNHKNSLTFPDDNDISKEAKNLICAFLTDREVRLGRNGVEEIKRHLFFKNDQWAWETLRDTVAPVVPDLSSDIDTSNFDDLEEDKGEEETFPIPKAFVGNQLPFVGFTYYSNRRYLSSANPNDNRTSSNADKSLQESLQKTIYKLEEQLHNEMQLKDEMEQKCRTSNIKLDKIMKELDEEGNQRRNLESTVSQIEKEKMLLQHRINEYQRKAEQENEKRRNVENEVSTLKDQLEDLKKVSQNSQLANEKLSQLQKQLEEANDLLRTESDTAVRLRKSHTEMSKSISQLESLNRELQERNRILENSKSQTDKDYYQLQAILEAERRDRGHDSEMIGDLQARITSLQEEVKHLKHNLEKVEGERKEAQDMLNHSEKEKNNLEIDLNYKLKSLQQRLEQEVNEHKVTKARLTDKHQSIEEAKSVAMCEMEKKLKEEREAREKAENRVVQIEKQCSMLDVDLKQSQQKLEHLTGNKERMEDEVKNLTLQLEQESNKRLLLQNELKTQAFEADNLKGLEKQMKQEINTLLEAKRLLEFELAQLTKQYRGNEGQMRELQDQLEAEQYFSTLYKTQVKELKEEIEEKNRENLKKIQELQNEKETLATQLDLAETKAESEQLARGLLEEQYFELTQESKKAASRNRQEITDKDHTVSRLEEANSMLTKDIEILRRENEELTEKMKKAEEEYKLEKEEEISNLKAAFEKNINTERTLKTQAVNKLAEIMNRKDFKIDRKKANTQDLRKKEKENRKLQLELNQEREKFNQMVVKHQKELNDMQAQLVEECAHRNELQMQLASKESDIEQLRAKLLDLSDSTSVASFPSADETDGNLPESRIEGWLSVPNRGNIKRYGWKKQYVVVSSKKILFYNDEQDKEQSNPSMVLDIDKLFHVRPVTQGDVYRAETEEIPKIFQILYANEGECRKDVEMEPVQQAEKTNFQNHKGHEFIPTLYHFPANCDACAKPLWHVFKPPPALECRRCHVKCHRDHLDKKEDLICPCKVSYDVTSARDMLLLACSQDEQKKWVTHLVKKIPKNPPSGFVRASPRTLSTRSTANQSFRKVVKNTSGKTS

[7] = biological target: Fibroblast growth factor receptor 1 (Homo sapiens) (UniProt P11362); test: Inhibition of recombinant human FGFR1 kinase assessed as residual activity at 10 uM in presence of 100 uM ATP; outline: as §1
Sequence of Fibroblast growth factor receptor 1 (Homo sapiens) (P11362 22-822 limits assumed): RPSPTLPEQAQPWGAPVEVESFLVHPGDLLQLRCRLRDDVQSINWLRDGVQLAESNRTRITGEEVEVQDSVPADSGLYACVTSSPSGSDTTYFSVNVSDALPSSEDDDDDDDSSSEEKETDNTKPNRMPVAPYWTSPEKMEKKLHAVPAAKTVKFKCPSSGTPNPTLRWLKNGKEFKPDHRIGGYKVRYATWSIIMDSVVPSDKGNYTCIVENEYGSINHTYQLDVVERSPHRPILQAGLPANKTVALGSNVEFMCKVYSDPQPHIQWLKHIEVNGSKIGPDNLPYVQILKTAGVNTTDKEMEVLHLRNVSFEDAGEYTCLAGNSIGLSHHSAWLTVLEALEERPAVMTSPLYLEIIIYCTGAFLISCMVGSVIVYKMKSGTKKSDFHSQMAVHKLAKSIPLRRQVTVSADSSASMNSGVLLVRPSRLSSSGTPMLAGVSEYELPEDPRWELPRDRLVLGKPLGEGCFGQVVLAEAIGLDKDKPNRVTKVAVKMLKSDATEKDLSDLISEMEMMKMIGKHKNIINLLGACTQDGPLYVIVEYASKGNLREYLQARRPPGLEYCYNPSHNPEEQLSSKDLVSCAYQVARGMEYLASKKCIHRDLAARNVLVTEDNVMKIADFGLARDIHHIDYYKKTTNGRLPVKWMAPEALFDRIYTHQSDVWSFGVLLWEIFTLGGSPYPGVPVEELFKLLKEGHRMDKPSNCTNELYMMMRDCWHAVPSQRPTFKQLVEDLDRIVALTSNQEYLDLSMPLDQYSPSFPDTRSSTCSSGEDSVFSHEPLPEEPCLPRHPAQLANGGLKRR

[8] = biological target: Mitogen-activated protein kinase 10 (Homo sapiens) (UniProt P53779); test: Inhibition of recombinant human Jnk3 kinase assessed as residual activity at 10 uM in presence of 100 uM ATP; outline: as §1
Sequence of Mitogen-activated protein kinase 10 (Homo sapiens) (P53779 whole entry): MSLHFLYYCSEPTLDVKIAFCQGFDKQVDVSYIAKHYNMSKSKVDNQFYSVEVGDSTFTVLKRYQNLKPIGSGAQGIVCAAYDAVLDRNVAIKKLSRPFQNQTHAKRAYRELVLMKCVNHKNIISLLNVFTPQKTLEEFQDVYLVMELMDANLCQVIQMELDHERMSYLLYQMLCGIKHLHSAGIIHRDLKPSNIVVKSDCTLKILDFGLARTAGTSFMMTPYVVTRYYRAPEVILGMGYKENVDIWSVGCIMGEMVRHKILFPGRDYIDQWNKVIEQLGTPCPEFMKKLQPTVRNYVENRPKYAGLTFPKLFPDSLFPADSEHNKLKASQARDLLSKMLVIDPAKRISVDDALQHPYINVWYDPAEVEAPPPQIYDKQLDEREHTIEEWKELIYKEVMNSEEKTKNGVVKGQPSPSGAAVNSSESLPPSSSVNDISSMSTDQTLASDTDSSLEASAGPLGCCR

[9] = Competitive inhibition of recombinant human CK2 activity by Lineweaver-Burk plot analysis

Structure (SMILES)	IC50 (Casein kinase II) [µM]	further results
O=C(O)CSc1ncnc2scc(-c3ccc(Cl)cc3)c12	32	
O=C(O)CSc1ncnc2sc(-c3ccccc3)cc12	1.25	
Cc1cc2c(SCCC(=O)O)ncnc2s1	7	
Cc1nc(SCCC(=O)O)c2c3c(sc2n1)CCCC3	15.8	
CC(Sc1ncnc2scc(-c3ccccc3)c12)C(=O)O (stereo not given)	23	
CC(Sc1ncnc2sc3c(c12)CCCC3)C(=O)O (stereo not given)	17	
Cc1sc2ncnc(SCc3cccc(C(=O)O)c3)c2c1C	17.8	
O=C(O)CSc1ncnc2scc(-c3ccccc3)c12	30	
CCC(Sc1ncnc2scc(-c3ccc(C)cc3)c12)C(=O)O (stereo not given)	> 33	
CCC(Sc1ncnc2scc(-c3ccc(Cl)cc3)c12)C(=O)O (stereo not given)	> 33	
CCC(Sc1ncnc2sc3c(c12)CCCC3)C(=O)O (stereo not given)	> 33	
O=C(O)CCSc1ncnc2scc(-c3ccc(Cl)cc3)c12	0.175	
Cc1nc(SCCC(=O)O)c2cc(-c3ccccc3)sc2n1	3.5	
O=C(O)CSc1ncnc2scc(-c3ccc(Br)cc3)c12	14	
Cc1sc2ncnc(SCCC(=O)O)c2c1C	11.3	
Cc1sc2ncnc(SCC(=O)O)c2c1C	17.8	
O=C(O)CCCSc1ncnc2sc3c(c12)CCCC3	> 33	
O=C(O)c1ccc(CSc2ncnc3sc4c(c23)CCCC4)cc1	> 33	
Cc1ccc(-c2csc3ncnc(SC(C)C(=O)O)c23)cc1 (stereo not given)	31	
CCOc1ccc(-c2csc3ncnc(SCCC(=O)O)c23)cc1	0.125	Activity [1]: 100%; Activity [2]: 0.86%; Activity [3]: 115%; Activity [4]: 48%; Activity [5]: 76%; Activity [6]: 115%; Activity [7]: 99%; Activity [8]: 94%
Cc1ccc(-c2csc3ncnc(SCCC(=O)O)c23)cc1	0.1	Activity [1]: 92%; Activity [2]: 0.72%; Activity [3]: 114%; Activity [4]: 23%; Activity [5]: 70%; Activity [6]: 126%; Ki [9]: 0.04 µM; Activity [7]: 92%; Activity [8]: 104%
CC1CCc2c(sc3ncnc(SCC(=O)O)c23)C1 (stereo not given)	1.78	
Cc1sc2ncnc(SC(C)C(=O)O)c2c1C (stereo not given)	> 33	
CC1CCc2c(sc3ncnc(SC(C)C(=O)O)c23)C1 (stereo not given)	20	
Cc1cc2c(SCC(=O)O)ncnc2s1	4	
O=C(O)CCSc1ncnc2scc(-c3ccc(F)cc3)c12	1.2	
Cc1ccc(-c2csc3ncnc(SCCC(=O)O)c23)cc1C	0.175	
Cc1sc2ncnc(SCC(=O)O)c2c1-c1ccccc1	> 33	
